One data set relates to Rattus norvegicus. Description: Antiinflammatory activity in po dosed Wistar rat model of type-2 collagen/incomplete freund's adjuvant-induced arthritis assessed as reduction in paw inflammation administered once daily on day 9 post type-2 collagen/incomplete freund's adjuvant stimulation and treated until day 16. The note with it: dose 1-30 mg/kg, time 8.0 day. It counts as functional, organism-based. The procedure, abridged: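 Arthritis induced in female Wistar rats by collagen injection on day 0 and day 7. Compound given orally once daily from day 9 through day 16. Hind paw inflammation scored. Anti-TNFα comparator dosed at 10 mg/kg every other day.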

A short description of data set [1]: Oral bioavailability in Beagle dog at 2.5 mg/kg measured upto 24 hrs by LC-MS/MS analysis. Conditions: in vivo. It counts as ADME, organism-based, Canis lupus familiaris. The procedure, abridged: (§1)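 Rats (nonfasted; IV 1 mg/kg, PO 5 mg/kg) and dogs (fasted; IV 0.5 mg/kg, PO 2.5 mg/kg) dosed from 20% hydroxypropyl-β-cyclodextrin solution.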
The target in data set [2] is Proto-oncogene tyrosine-protein kinase Src (Homo sapiens, UniProt P12931). The data set can be described thus: Inhibition of recombinant human SRC (1 to 530 residues) using GGEEEEYFELVKKKK as substrate incubated for 40 mins in presence of [gamma33P]ATP by scintillation counting method.
Sequence of Proto-oncogene tyrosine-protein kinase Src (P12931 2-536 limits assumed): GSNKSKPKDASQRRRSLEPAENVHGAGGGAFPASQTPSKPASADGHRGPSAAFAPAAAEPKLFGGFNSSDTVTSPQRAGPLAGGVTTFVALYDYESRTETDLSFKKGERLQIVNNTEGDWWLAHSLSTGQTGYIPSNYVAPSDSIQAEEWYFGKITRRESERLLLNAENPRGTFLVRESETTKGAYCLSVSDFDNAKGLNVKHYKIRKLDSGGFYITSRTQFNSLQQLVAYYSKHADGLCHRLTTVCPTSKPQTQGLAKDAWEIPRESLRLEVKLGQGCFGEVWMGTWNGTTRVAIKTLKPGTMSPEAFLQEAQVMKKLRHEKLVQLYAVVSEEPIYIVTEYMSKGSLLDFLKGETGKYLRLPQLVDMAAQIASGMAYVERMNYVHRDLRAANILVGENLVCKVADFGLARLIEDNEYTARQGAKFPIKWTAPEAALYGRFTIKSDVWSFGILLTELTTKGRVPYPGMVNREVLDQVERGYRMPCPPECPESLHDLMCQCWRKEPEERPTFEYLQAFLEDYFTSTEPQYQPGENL
The target in data set [3] is T1, Tyrosine-protein kinase BTK (Homo sapiens, UniProt Q06187). The data set can be described thus: Inhibition of BTK in human whole blood assessed as inhibition of IgM-induced B-cell activation. The class given is tissue-based.
T1 sequence (Q06187 whole entry): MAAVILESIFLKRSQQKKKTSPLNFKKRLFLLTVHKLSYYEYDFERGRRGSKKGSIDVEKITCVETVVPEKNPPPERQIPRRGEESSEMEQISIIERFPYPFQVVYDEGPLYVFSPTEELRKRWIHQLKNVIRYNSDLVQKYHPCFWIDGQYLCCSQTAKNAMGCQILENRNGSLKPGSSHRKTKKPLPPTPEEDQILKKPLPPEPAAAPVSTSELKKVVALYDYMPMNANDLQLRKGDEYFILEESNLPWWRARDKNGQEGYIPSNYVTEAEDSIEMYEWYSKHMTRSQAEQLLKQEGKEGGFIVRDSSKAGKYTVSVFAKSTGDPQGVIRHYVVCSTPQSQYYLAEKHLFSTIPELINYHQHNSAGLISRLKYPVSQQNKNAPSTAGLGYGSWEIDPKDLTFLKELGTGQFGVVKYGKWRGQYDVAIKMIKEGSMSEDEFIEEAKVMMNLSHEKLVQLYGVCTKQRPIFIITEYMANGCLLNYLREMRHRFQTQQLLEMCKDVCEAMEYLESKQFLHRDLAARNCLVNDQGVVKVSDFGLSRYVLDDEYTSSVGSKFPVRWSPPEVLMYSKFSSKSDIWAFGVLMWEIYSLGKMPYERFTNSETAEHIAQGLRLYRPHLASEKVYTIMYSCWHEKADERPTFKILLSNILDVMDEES
Data set [4] addresses T1, Tyrosine-protein kinase BTK. Description: Inhibition of recombinant human BTK using KVEKIGEGTYGVVYK as substrate incubated for 40 mins in presence of [gamma33P]ATP by scintillation counting method.
A short description of data set [5]: Volume of distribution at steady state in Sprague-Dawley rat at 5 mg/kg, po or 1 mg/kg, iv measured upto 24 hrs by LC-MS/MS analysis. The class given is ADME, organism-based. Conditions: in vivo, read-out: Vdss. The procedure, abridged: as §1
Data set [6] concerns the target T2, Tyrosine-protein kinase TXK (Homo sapiens, UniProt P42681).
T2 sequence (P42681 whole entry): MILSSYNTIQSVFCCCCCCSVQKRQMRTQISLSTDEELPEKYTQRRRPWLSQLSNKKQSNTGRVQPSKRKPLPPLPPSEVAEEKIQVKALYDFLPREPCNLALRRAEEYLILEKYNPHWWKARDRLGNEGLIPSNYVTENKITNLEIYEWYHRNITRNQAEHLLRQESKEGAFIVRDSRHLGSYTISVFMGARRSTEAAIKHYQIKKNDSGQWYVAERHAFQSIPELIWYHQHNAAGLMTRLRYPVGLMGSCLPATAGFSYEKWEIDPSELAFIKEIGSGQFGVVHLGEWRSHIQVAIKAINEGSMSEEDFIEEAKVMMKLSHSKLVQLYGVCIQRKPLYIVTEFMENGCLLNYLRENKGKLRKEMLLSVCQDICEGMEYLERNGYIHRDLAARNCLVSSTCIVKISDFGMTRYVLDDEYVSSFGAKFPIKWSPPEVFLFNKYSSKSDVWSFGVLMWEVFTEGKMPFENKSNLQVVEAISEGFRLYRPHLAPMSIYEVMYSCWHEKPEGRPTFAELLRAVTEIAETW
The data set can be described thus: Inhibition of recombinant human TXK (256 to end residues) using GEEPLYWSFPAKKK as substrate incubated for 40 mins in presence of [gamma33P]ATP by scintillation counting method.

Data set [7] is described as follows: Volume of distribution at steady state in Beagle dog at 2.5 mg/kg, po or 0.5 mg/kg, iv measured upto 24 hrs by LC-MS/MS analysis. The class given is ADME, organism-based, Canis lupus familiaris. Conditions: in vivo, read-out: Vdss. The procedure, abridged: as §1
For data set [8], the target named is Tyrosine-protein kinase BTK (Mus musculus, UniProt P35991). The data set can be described thus: Inhibition of BTK in C57Bl/6 mouse splenocyte assessed as reduction in anti-IgM-induced CD69 expression incubated for 1 hr followed anti-IgM stimulation and measured after overnight by flow cytometry analysis. It counts as tissue-based. The procedure, abridged: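 Mouse splenocytes stimulated with anti-IgM. CD69 expression measured as the read-out.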
Sequence of Tyrosine-protein kinase BTK (Mus musculus, UniProt P35991) (P35991 whole entry): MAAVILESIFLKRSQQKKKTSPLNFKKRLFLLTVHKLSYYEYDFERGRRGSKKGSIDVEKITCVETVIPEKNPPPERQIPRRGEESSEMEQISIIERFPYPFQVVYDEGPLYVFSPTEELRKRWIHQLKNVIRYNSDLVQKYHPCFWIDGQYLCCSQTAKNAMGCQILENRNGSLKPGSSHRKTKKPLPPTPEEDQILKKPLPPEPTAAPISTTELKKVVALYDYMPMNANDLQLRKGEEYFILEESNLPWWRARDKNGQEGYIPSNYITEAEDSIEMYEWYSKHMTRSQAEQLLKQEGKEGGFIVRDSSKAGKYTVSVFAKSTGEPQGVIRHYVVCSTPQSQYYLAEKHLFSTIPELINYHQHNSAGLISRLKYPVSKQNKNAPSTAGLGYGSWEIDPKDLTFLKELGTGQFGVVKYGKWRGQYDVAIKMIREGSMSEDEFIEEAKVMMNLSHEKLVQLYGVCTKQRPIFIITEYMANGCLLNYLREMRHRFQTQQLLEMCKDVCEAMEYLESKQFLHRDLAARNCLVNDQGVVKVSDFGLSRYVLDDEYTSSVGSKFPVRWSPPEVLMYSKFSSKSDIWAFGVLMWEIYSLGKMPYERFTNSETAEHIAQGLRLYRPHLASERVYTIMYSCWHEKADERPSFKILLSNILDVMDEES

The target of data set [9] is Tyrosine-protein kinase Fgr (Homo sapiens, UniProt P09769). Description: Inhibition of recombinant human FGR (2 to end residues) using poly(Glu, Tyr) 4:1 as substrate incubated for 40 mins in presence of [gamma33P]ATP by scintillation counting method.
Sequence of Tyrosine-protein kinase Fgr (P09769 whole entry, the tested form may be a part): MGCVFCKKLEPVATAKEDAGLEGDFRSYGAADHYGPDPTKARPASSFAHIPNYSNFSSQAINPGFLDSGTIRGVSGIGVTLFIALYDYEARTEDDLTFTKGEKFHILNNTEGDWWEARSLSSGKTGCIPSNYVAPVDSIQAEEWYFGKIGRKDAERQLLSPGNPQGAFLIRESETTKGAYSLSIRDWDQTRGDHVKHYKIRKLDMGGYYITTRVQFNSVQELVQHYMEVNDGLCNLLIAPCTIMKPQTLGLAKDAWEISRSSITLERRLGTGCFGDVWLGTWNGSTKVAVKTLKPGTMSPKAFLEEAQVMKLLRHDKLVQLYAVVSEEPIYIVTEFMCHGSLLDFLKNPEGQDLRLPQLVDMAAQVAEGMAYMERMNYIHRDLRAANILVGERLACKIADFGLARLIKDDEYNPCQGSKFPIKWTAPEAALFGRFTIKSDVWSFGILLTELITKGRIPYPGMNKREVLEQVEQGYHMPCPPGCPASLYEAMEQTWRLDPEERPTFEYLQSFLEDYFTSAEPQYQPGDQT
The target of data set [10] is Tyrosine-protein kinase HCK (Homo sapiens, UniProt P08631). The data set can be described thus: Inhibition of recombinant human HCK (230 to 497 residues) using GGMEDIYFEFMGGKKK as substrate incubated for 40 mins in presence of [gamma33P]ATP by scintillation counting method.
Sequence of Tyrosine-protein kinase HCK (P08631 whole entry, the tested form may be a part): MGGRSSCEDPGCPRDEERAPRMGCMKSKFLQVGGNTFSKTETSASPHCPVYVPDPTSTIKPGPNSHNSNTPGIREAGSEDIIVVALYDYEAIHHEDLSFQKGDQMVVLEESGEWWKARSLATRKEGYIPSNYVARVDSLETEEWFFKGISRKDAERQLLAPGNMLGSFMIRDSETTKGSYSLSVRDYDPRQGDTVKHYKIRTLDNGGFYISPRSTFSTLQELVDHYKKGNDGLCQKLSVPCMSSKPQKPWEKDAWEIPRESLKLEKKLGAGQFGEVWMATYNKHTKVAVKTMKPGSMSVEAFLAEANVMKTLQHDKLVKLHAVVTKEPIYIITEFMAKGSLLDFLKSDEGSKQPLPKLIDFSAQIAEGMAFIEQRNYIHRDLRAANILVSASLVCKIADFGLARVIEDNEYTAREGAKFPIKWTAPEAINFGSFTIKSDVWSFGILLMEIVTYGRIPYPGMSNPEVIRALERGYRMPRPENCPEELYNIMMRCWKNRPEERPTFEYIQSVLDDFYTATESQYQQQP
Data set [11] addresses Tyrosine-protein kinase Lck (Homo sapiens, UniProt P06239). The data set can be described thus: Inhibition of recombinant human full length LCK using KVEKIGEGTYGVVYK as substrate incubated for 40 mins in presence of [gamma33P]ATP by scintillation counting method.
For data set [12], the target named is T3, Cytoplasmic tyrosine-protein kinase BMX (Homo sapiens, UniProt P51813).
T3 sequence (P51813 whole entry): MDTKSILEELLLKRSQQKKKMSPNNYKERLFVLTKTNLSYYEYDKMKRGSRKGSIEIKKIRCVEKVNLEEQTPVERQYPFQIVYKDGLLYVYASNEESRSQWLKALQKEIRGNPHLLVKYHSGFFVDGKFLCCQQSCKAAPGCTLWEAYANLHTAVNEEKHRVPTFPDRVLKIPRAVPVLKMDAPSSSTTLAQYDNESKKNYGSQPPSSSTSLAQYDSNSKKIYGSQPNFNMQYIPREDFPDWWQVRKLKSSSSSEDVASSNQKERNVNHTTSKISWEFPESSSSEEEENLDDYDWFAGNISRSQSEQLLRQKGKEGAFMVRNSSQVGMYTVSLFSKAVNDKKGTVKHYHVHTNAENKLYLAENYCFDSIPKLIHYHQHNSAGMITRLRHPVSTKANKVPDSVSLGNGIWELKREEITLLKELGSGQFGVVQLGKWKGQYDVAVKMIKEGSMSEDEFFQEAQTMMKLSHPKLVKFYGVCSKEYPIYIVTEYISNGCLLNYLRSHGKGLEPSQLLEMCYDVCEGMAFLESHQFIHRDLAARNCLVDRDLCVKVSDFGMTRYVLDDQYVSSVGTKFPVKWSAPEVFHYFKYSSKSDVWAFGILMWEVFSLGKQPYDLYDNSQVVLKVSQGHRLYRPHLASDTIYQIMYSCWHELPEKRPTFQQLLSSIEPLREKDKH
Description: Inhibition of recombinant human full length BMX using poly(Glu, Tyr) 4:1 as substrate incubated for 40 mins in presence of [gamma33P]ATP by scintillation counting method.

The nature of data set [13]: Cmax in Sprague-Dawley rat at 5 mg/kg, po measured upto 24 hrs by LC-MS/MS analysis. It counts as ADME, organism-based. Set-up: route oral, dose 5 mg/kg, time <=24. Conditions: in vivo. The procedure, abridged:
as §1

In data set [14] the target is T1, Tyrosine-protein kinase BTK. The data set can be described thus: Irreversible covalent inhibition of recombinant unphosphorylated human GST-tagged BTK kinase domain (389 to 659 residues) expressed in insect cells assessed as protein-compound adduct formation under denaturing conditions by HPLC analysis. The procedure, abridged: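 BTK protein incubated with compound. Adduct mass measured under denaturing and nondenaturing conditions.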

The nature of data set [15]: Tmax in Beagle dog at 2.5 mg/kg, po measured upto 24 hrs by LC-MS/MS analysis. It counts as ADME, organism-based, Canis lupus familiaris. Conditions: in vivo. An outline of the steps: as §1
Data set [16] has as its target Serine/threonine-protein kinase B-raf (Homo sapiens, UniProt P15056). Description: Inhibition of recombinant human B-RAF (416 to end residues) using myelin basic protein as substrate incubated for 40 mins in presence of [gamma33P]ATP by scintillation counting method.

The source made the active and inactive calls. The calls are words filed in the database; no cut-off is given here.

One may read the bioavailability as the share of a dose that reaches the circulation, judged against a reference dose that is usually intravenous. The low end stands for poor availability, the high end for good availability. In general, IC50 refers to the point on the concentration scale where inhibition reaches its midpoint. By Cmax is commonly meant the peak of the concentration-time curve. By Tmax is commonly meant the time from dosing to the highest level.

Sequence of Serine/threonine-protein kinase B-raf (P15056 whole entry): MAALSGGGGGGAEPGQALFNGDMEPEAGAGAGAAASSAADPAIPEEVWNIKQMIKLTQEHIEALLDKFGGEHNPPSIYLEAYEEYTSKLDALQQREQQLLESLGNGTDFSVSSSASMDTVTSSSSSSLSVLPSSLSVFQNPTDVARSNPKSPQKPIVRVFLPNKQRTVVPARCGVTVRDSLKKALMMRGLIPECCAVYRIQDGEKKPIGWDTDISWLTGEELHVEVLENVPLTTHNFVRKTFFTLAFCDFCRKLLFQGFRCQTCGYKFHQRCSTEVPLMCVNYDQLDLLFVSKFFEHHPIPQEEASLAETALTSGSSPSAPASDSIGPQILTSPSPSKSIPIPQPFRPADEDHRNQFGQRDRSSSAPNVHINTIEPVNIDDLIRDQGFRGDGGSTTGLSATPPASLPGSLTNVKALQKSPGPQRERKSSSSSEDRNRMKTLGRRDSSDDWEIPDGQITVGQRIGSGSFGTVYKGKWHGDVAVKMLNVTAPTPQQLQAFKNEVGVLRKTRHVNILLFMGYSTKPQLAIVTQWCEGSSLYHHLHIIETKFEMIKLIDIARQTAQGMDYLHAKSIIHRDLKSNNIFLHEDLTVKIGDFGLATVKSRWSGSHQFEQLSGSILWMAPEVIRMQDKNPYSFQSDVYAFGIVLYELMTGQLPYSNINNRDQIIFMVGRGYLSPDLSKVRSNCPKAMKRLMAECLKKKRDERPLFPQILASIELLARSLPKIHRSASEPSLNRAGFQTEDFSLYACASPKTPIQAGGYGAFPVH
Sequence of Tyrosine-protein kinase Lck (P06239 whole entry): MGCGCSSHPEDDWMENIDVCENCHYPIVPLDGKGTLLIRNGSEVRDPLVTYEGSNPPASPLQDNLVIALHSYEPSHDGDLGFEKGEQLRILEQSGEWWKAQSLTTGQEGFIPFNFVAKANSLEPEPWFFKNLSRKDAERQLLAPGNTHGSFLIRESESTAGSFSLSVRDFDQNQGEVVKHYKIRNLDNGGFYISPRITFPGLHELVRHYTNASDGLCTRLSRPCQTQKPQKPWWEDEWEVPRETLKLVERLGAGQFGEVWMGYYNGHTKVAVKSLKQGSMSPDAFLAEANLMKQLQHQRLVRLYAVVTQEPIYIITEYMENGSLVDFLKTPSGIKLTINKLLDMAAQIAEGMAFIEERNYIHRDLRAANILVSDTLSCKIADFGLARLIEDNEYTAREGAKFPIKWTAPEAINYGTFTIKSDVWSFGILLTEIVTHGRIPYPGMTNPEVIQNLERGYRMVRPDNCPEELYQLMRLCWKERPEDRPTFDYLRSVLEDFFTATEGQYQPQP

Consider `C=CC(=O)N1CC[C@@H](NC(=O)c2sc3nccc4c3c2NC(=O)N4c2ccc(Oc3ccccc3)cc2C)C1`, for which the Activity entry in the data set with Rattus norvegicus was “Dose-Dependent Effect”. Besides, in [1], the bioavailability is 68%. In addition, the IC50 was found to be 3.49 µM in data set [2]; 0.084 µM in data set [3]; 0.142 µM in [4]; 1.77 µM in [6]; 0.011 µM in data set [8]; 4.76 µM in data set [9]. Further, the IC50 in data set [10] is over 30 µM; in data set [11], 0.13 µM; in data set [12], 0.129 µM; in [16] it was 7.84 µM. The Vd in [5] was determined as 1 L/kg; in [7], 1.1 L/kg. In addition, the concentration in data set [13] peaked (Cmax) at 600 nM. The inhibition result in data set [14] is “Active”. The Tmax in data set [15] came to 48 min.

Values taken from ChEMBL document CHEMBL4814076, “Discovery of a Potent and Selective Covalent Inhibitor of Bruton's Tyrosine Kinase with Oral Anti-Inflammatory Activity” (ACS Med Chem Lett, 2021).
